Laboratory results reported in ChEMBL document CHEMBL4406803, “A- and D-Ring Structural Modifications of an Androsterone Derivative Inhibiting 17β-Hydroxysteroid Dehydrogenase Type 3: Chemical Synthesis and Structure-Activity Relationships” (J Med Chem, 2019).
Activity calls are given as the source filed them. The rule behind the calls is not given here.

Legend:
[1] = target: T1, 17-beta-hydroxysteroid dehydrogenase type 3 (Homo sapiens) (UniProt P37058); assay: Inhibition of 17beta-HSD3 (unknown origin) expressed in human LNCAP cells assessed as reduction in [14C]-testosterone formation from [14C]-4-androstene-3,17-dione at 0.1 uM measured after 1 hr relative to control; type: cell-based
T1 sequence (whole entry): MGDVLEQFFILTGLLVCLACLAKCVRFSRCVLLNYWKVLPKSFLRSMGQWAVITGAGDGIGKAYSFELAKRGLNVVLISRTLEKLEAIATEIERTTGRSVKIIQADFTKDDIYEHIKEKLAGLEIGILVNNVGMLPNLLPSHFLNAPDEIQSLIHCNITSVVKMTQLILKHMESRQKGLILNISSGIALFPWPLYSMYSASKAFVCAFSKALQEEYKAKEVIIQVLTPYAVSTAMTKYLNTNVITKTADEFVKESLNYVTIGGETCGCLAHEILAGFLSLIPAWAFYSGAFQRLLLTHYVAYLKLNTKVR
Summary of the method: (§1)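 LNCaP cells stably transfected with 17β-HSD3 were plated at 10,000 per well in hygromycin-free medium and grown 2 days. They were then given 15 nM [14C]-4-androstenedione plus inhibitor at 0.1, 0.5 or 1.0 µM (0.05% DMSO final) for 1 h. Steroids were ether-extracted, separated by TLC and quantified by radioimaging. Results are % inhibition of conversion to T.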

[2] = target: T1, 17-beta-hydroxysteroid dehydrogenase type 3 (Homo sapiens); assay: Inhibition of 17beta-HSD3 (unknown origin) expressed in human LNCAP cells assessed as reduction in [14C]-testosterone formation from [14C]-4-androstene-3,17-dione at 0.5 uM measured after 1 hr relative to control; type: cell-based; summary of the method: as §1
[3] = target: T1, 17-beta-hydroxysteroid dehydrogenase type 3 (Homo sapiens); assay: Inhibition of 17beta-HSD3 (unknown origin) expressed in human LNCAP cells assessed as reduction in [14C]-testosterone formation from [14C]-4-androstene-3,17-dione at 1 uM measured after 1 hr relative to control; type: cell-based; summary of the method: as §1
[4] = target: T2, 17-beta-hydroxysteroid dehydrogenase type 3 (Homo sapiens, UniProt P37058); assay: Inhibition of 17beta-HSD3 (unknown origin) expressed in human LNCAP cells assessed as reduction in [14C]-testosterone formation from [14C]-4-androstene-3,17-dione measured after 1 hr; type: cell-based
T2 sequence (P37058 whole entry): T1 sequence (whole entry)
Summary of the method: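 Transfected LNCaP[17β-HSD3] cells were incubated 1 h with 15 nM [14C]-4-androstenedione and inhibitor at seven concentrations (0.001–5.0 µM; 0.05% DMSO). [14C]-T formation was measured by TLC and radioimaging. IC50 was obtained by curve fitting, averaging two independent experiments in triplicate.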

[5] = target: T3, 17-beta-hydroxysteroid dehydrogenase type 3 (Rattus norvegicus, UniProt O54939); assay: Inhibition of 17beta-HSD3 in Sprague-Dawley rat testes microsomal fraction assessed as reduction in [14C]-testosterone formation from [14C]-4-androstene-3,17-dione measured after 2 hrs; set-up: species or system Testis
T3 sequence (O54939 whole entry): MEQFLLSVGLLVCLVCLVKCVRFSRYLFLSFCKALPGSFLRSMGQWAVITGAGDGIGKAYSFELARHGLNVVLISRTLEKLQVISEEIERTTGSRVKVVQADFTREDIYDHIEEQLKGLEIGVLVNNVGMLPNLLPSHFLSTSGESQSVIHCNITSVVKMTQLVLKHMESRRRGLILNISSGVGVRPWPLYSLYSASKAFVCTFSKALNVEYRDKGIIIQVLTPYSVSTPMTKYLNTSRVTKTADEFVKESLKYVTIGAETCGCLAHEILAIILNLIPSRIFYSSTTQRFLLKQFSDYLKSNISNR
Summary of the method: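 The enzyme source was a microsomal fraction from Sprague-Dawley rat testes, prepared by homogenization in phosphate/sucrose/EDTA buffer (pH 7.5) and centrifugation at 100,000 g. The assay ran 2 h at 37 °C in 50 mM sodium phosphate (pH 7.4, 20% glycerol, 1 mM EDTA) with NADPH cofactor and [14C]-4-androstenedione. [14C]-T formation was measured at six inhibitor concentrations in triplicate, and IC50 was fitted from the curves.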

[6] = Plasma concentration in mouse at 25 mg/kg, sc administered as single dose measured after 3 hrs by LC-MS/MS analysis; type: ADME, organism-based
Summary of the method: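 Female mice were fasted 8 h, then given a single 25 mg/kg subcutaneous dose in 0.1 mL of 0.4% aqueous methylcellulose with 8% DMSO. At 3 h, blood was taken by cardiac puncture into K-EDTA tubes (3 mice per group). Plasma was extracted and analysed by LC-MS/MS against a plasma calibration curve.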

[7] = test system: LAPC4; assay: Antiproliferative activity against human LAPC4 cells expressing androgen receptor assessed as inhibition of cell proliferation at 0.1 uM supplemented with fresh medium containing compounds every 3 days for 7 days by MTS assay relative to control; type: functional
Summary of the method: (§2)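 Androgen-dependent LAPC-4 cells were seeded at 5,000 per well in IMDM with 5% dextran-coated charcoal-treated FBS and pre-incubated 24 h at 37 °C, 5% CO2. Compounds were added from DMSO stock at 0.1, 0.5 and 1.0 µM, with 0.05% DMSO in controls. Incubation lasted 7 days, with a medium change at day 3. Growth was read by MTS (4 h, 490 nm) as % of untreated control (100%), in triplicate.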

[8] = test system: LAPC4; assay: Antiproliferative activity against human LAPC4 cells expressing androgen receptor assessed as inhibition of cell proliferation at 0.5 uM supplemented with fresh medium containing compounds every 3 days for 7 days by MTS assay relative to control; type: functional; summary of the method: as §2
[9] = test system: LAPC4; assay: Antiproliferative activity against human LAPC4 cells expressing androgen receptor assessed as inhibition of cell proliferation at 1 uM supplemented with fresh medium containing compounds every 3 days for 7 days by MTS assay relative to control; type: functional; summary of the method: as §2
[10] = test system: PC-3; assay: Antiproliferative activity against AR-deficient human PC3 cells assessed as reduction in cell proliferation at 0.1 uM measured after 3 days by MTS assay relative to control; type: functional; set-up: scale not given: the % may be the effect or the level left
Summary of the method: (§3)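 Androgen-independent PC-3 cells were plated at 3,000 per well in triplicate in RPMI-1640 with 10% FBS. Compounds were added at 0.1, 0.5 and 1.0 µM from DMSO stock, with 0.05% DMSO in controls, and incubated 3 days. Growth was read by MTS (4 h, 490 nm) and expressed as % of non-treated control (100%).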

[11] = test system: PC-3; assay: Antiproliferative activity against AR-deficient human PC3 cells assessed as reduction in cell proliferation at 0.5 uM measured after 3 days by MTS assay relative to control; type: functional; set-up: scale not given: the % may be the effect or the level left; summary of the method: as §3
[12] = test system: PC-3; assay: Antiproliferative activity against AR-deficient human PC3 cells assessed as reduction in cell proliferation at 1 uM measured after 3 days by MTS assay relative to control; type: functional; set-up: scale not given: the % may be the effect or the level left; summary of the method: as §3
[13] = test system: T47D; assay: Estrogenic activity in human T47D cells assessed as stimulation of cell proliferation at 1 to 5 uM; type: ADME, cell-based
[14] = test system: T47D; assay: Antiproliferative activity against human T47D cells assessed as reduction in cell proliferation at 1 to 5 uM; type: functional, cell-based
[15] = test system: LAPC4; assay: Antiproliferative activity against human LAPC4 cells expressing androgen receptor assessed as inhibition of cell proliferation supplemented with fresh medium containing compounds every 3 days for 7 days by MTS assay; type: functional, cell-based; summary of the method: as §2
[16] = test system: LAPC4; assay: Antiproliferative activity against human LAPC4 cells expressing androgen receptor assessed as inhibition of cell proliferation at 0.1 uM measured after 3 days by MTS assay relative to control; type: functional; conditions: LAPC4, 72 h
[17] = test system: LAPC4; assay: Antiproliferative activity against human LAPC4 cells expressing androgen receptor assessed as inhibition of cell proliferation at 0.5 uM measured after 3 days by MTS assay relative to control; type: functional; conditions: LAPC4, 72 h
[18] = test system: LAPC4; assay: Antiproliferative activity against human LAPC4 cells expressing androgen receptor assessed as inhibition of cell proliferation at 1 uM measured after 3 days by MTS assay relative to control; type: functional; conditions: LAPC4, 72 h
[19] = Stability of the compound in human liver S9 fraction at 10 uM measured after 1 hr by NADPH by HPLC-MS analysis; type: ADME, subcellular; conditions: s9, 1 h
Summary of the method: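 Substrate (10 µM) was incubated 1 h at 37 °C with 40 µg human liver S9 fraction in 50 mM Tris with 10 mM MgCl2, with or without 10 mM NADPH. The reaction was stopped with MeOH. Remaining parent was measured by HPLC-MS (UV 190 nm) as the AUC ratio with/without NADPH ×100. Values are the mean ± SD of four independent experiments.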

inhibition [1] [%] | inhibition [2] [%] | inhibition [3] [%] | IC50 [4] [nM] | IC50 [5] [nM] | concentration at 3 h [6] [ng/mL] | Stability [19] | Compound | inhibition (INH) [7] [%] | inhibition (INH) [8] [%] | inhibition (INH) [9] [%] | Activity [10] [%] | Activity [11] [%] | Activity [12] [%] | Activity [13] | Activity [14] | inhibition [15] | inhibition at 0.1 µM [16] [%] | inhibition at 0.5 µM [17] [%] | inhibition at 1 µM [18] [%]
38 | 60 | 70 | 130 | 100 | 51.6 | – | CC1CN(S(=O)(=O)c2ccccc2C(F)(F)F)C(C)CN1CCc1ccc2c(c1)CC[C@@H]1[C@@H]2CC[C@]2(C)C(=O)CC[C@@H]12 (some centres not stated) | 48 | 80 | 79 | 1 | 5 | 1 | Non-Toxic | inactive | Dose-dependent effect | – | – | –
– | – | – | – | – | – | – | C#C[C@]1(O)CC[C@H]2[C@@H]3CCc4cc(OC)c(N5CCN(C(=O)[C@@H]6CCCN6C(=O)c6ccc7ccccc7n6)CC5)cc4[C@H]3CC[C@@]21C | – | – | – | 3 | 20 | 39 | – | – | – | 19 | 62 | 69
45 | 78 | 90 | 100 | 110 | 108 | Stable | CC1CN(S(=O)(=O)c2ccccc2C(F)(F)F)C(C)CN1C(=O)c1ccc2c(c1)CC[C@@H]1[C@@H]2CC[C@]2(C)C(=O)CC[C@@H]12 (some centres not stated) | 40 | 54 | 63 | 7 | 0 | 6 | – | – | Dose-dependent effect | – | – | –
50 | 76 | 84 | 170 | 120 | 89.3 | – | CC1CN(S(=O)(=O)c2ccccc2C(F)(F)F)C(C)CN1Cc1cc2c(cc1O)CC[C@@H]1[C@@H]2CC[C@]2(C)C(=O)CC[C@@H]12 (some centres not stated) | 0 | 7 | 6 | 4 | 5 | 7 | Non-Toxic | inactive | – | – | – | –
– | – | – | 20 | 60 | 48.7 | – | CC1CN(S(=O)(=O)c2ccccc2C(F)(F)F)C(C)CN1CC(O)c1ccc2c(c1)CC[C@@H]1[C@@H]2CC[C@]2(C)C(=O)CC[C@@H]12 (single isomer, unassigned; diastereomer B) | -3 | 32 | 44 | 8 | 6 | 5 | – | – | – | – | – | –
60 | 96 | 100 | 90 | 80 | 27.7 | Unstable | CC1CN(S(=O)(=O)c2ccccc2C(F)(F)F)C(C)CN1C[C@@]1(O)CC[C@@]2(C)[C@@H](CC[C@@H]3[C@@H]2CC[C@]2(C)C(=O)CC[C@@H]32)C1 (some centres not stated) | 4 | 52 | 67 | 9 | 6 | 11 | – | – | Dose-dependent effect | – | – | –
